# Rows were chosen to be rich in hits. Some 3.4% of all compounds tested hit in one or more screens of this group.
# PHOSPHO1 block = PubChem AID 1565; Phosphoethanolamine/phosphocholine phosphatase (Homo sapiens), Q8TCT1; recombinant PHOSPHO1, absorbance phosphatase assay; inhibition, % at 13.3 µM; actives 1.1% (n = 290,000); in the data active = inhibition above about 60%
# Efa HMGR inh = inhibitors of E. faecalis class II HMGR, primary screen, biochemical, Enterococcus faecalis | HMG-CoA reductase (Enterococcus faecalis, mvaE) | purified E. faecalis HMGR, NADPH absorbance 340 nm kinetic | inhibition, % at 10 µM | actives 0.41% (n = 190,000) | AID 1066, 2008;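 active = inhibition above a set limit, the median over all tested compounds plus 3 SD, cut at about 9.5% in these data; inconclusive = no clear call, values can overlap the other calls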;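 also: enzyme runs in reverse so mevalonate oxidation gives rising NADPH absorbance; 0% = complete reaction with DMSO and 100% = background rate lacking mevalonate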
# Runt-CBFb FRET = inhibitors of RUNX1 Runt–CBFb binding, primary screen, biochemical, FRET, Cerulean-Runt, Venus-CBFb, uHTS; actives 0.46% (n = 220,000); inhibition, % at 20 µM; Cerulean-Runt/Venus-CBFb FRET ratio 530/480, 1 h; Runt-related transcription factor 1 (Homo sapiens) + Core-binding factor subunit beta …;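 active = inhibition over about 50% at 20 µM in the single-dose screen, limit read from the data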;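 also: 0% = DMSO wells and 100% = excess unlabeled CBFb competitor control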
#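 System: Cerulean-labeled Runt domain protein | Quantity: 100 nM of each labeled protein | Schedule: 1 h compound exposure, room temperature | Detection: Fluorescence energy transfer, 422 nm excitation, 530/480 nm emission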
# RanGTP-Imp inh = inhibitors of RanGTP-importin-beta interaction, primary screen, biochemical, FRET, CFP-Ran, YFP-importin-beta, homogeneous | Ran GTPase (GTP-bound) - importin-beta complex | cell-free CFP-Ran/YFP-importin-beta FRET ratio | inhibition, % (test concentration not listed) | actives 1.1% (n = 300,000) | AID 2216, 2009;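 active = more than half of the replicate wells show a fall in the fluorescence ratio signal beyond about 16%, limit read from the data, passing the limit was not always enough; inconclusive = exactly half of the replicate wells pass the set limit; inactive = fewer than half of replicates pass the limit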;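 also: 0% = DMSO wells and 100% = Ran loaded with GDP instead of GTP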
# Wee1 degr inh = Wee1 degradation inhibitors, primary screen, cell-based, HeLa, Wee1K328M-luciferase, luminescence; Wee1-like protein kinase (Homo sapiens), P30291; HeLa Luc-Wee1K328M stability; 100% = proteasome inhibitor MG132 effect; reporter increase, % at 5 µM; actives 1.2% (n = 220,000); AID 1321, 2008;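 active = activation above the mean of all tested compounds plus 3 SD, set per screening run, cut at about 8.8% in these data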;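 also: cells exposed to compound for 20 h before luminescence read; 0% = DMSO alone and 100% = MG132 at 30 µM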
# Target sequence (P30291 whole entry K328M): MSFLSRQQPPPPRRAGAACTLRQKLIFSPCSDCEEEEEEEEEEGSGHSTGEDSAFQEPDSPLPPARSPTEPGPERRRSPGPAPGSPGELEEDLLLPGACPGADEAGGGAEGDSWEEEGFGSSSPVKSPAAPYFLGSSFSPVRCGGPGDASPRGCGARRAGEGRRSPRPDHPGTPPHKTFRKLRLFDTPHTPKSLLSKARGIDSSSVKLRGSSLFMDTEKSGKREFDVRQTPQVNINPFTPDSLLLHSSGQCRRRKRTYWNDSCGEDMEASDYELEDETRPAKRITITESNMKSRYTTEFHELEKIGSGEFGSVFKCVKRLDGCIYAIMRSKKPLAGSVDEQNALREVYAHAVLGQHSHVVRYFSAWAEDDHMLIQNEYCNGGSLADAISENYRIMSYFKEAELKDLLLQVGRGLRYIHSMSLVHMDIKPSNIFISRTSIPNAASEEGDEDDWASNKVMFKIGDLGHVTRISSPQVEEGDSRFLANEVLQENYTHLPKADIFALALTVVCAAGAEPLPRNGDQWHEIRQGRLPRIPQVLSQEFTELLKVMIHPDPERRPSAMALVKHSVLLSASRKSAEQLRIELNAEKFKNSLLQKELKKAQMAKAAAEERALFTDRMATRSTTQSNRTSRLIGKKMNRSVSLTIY
# Runt-SMMHC FRET = inhibitors of RUNX1 Runt–CBFb-SMMHC binding, primary screen, biochemical, FRET, Cerulean-Runt, Venus-CBFb-SMMHC, uHTS; Runt-related transcription factor 1 (Homo sapiens) + Core-binding factor subunit beta …; Cerulean-Runt/Venus-CBFb-SMMHC FRET ratio 530/480, 1 h; inhibition, % at 20 µM; actives 0.74% (n = 220,000);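 active = mean inhibition across duplicate retests at 20 µM reaching about 50%, limit read from the data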;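 also: 0% = DMSO wells and 100% = wells with excess untagged CBFb-SMMHC; inhibitors lower the FRET ratio by blocking Runt binding to CBFb-SMMHC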
# Active calls of the source: *; ? = inconclusive; · = no result shown.
SMILES,PHOSPHO1 block,Efa HMGR inh,Runt-CBFb FRET,RanGTP-Imp inh,Wee1 degr inh,Runt-SMMHC FRET
COc1ccc(CC(=O)NNS(=O)(=O)c2ccc(F)cc2)cc1OC,30.4,-7.0,0.6,9.3,8.9*,-0.2
CC(C)c1nnc(NC(=O)CCC(=O)NCc2ccc(F)cc2)s1,45.3,·,·,-3.9,·,·
Cc1cccn2c(=O)c(/C=C(\C#N)C(=O)NC3CCS(=O)(=O)C3)c(N3CCC(C(N)=O)CC3)nc12 (stereo unspecified),6.0,3.8,134.0*,?,0.3,63.2*
N#Cc1cc([N+](=O)[O-])ccc1NCCCn1ccnc1,23.0,·,·,4.7,·,·
O=C(CN1C(=O)C(c2ccccc2)Oc2cccnc21)NCc1ccccc1F (stereo unspecified),22.2,·,·,4.9,·,·
COc1ccc(CCn2c(N)c(C#N)c3nc4ccccc4nc32)cc1OC,17.4,-4.9,18.4,7.3,-3.1,31.3
CCOC(=O)C1CCN(C(=O)c2cccnc2Oc2ccccc2)CC1,31.6,·,4.3,2.1,-1.2,-0.8
CCCCNC(=O)c1ccccc1NC(=O)CCSc1ccccc1,-6.9,15.2*,-3.5,4.3,-0.7,-1.0
CCCCC/C(=N\NC(=O)Nc1ccccc1)c1ccccc1,-2.7,-1.0,-1.4,3.4,9.2*,3.8
O=C(Nc1ccccc1)/C(=C\c1cccs1)NC(=O)c1ccccc1,-31.2,-3.8,-1.1,1.4,-1.3,-6.7
O=C(Cn1cnc(S(=O)(=O)N2CCCC2)c1)Nc1ccc(OC(F)(F)F)cc1,31.5,·,·,4.5,·,·
COc1ccc(N2CCN(S(=O)(=O)c3c(C)[nH]c(C)c3C(=O)N3CCCCC3)CC2)cc1,32.4,·,·,2.0,·,·
CC1=NN(c2ccccc2)C(=O)/C1=C\c1c(C)[nH]n(-c2ccccc2)c1=O,-6.8,-3.2,-2.9,0.0,15.8*,-13.3
Cc1n[nH]c(C)c1C(=O)CC1(O)C(=O)N(CCc2ccccc2)c2ccc(Cl)cc21 (stereo unspecified),3.6,-2.0,1.0,0.0,10.0*,-0.5
Cc1nc(COC(=O)c2ccc(S(=O)(=O)N3CCCC3)cc2)cs1,80.8*,0.6,-2.4,2.5,1.5,-5.1
CN(C)c1ncnc2c1NC1=C(S2)C(=NCCCC(=O)O)CC(C)(C)C1,86.6*,-4.2,4.3,-7.1,-3.3,0.9
Oc1ccccc1-c1nc(/C=C/c2ccccc2)nn1-c1ccccc1,-19.1,-4.1,-2.3,-2.0,9.6*,-3.1
N#Cc1cccc(C(c2nnnn2C2CCCC2)N2CCC(Cc3ccccc3)CC2)c1 (stereo unspecified),3.9,-3.6,-0.3,7.0,-2.5,4.6
CC(CCc1ccccc1)NC(=O)C1CCN(S(=O)(=O)c2cnc[nH]2)CC1 (stereo unspecified),3.7,-0.5,2.0,0.7,1.4,-0.7
CCOC(=O)N/N=C\c1ccc([N+](=O)[O-])s1,10.4,11.0*,6.2,-3.5,-2.4,-2.5
Cc1ccc(-c2ccnc(=S)[nH]2)cc1,89.9*,0.2,7.2,1.0,-2.0,3.1
Cc1coc2cc3oc(=O)c(CCC(=O)N4C[C@H]5C[C@@H](C4)c4cccc(=O)n4C5)c(C)c3cc12,59.7,·,·,4.3,·,·
CCCn1c(=N)c(C#N)cc2c(=O)n3ccccc3nc21,-8.2,-2.6,31.7,179.1*,-1.5,76.0*
Cc1nc(NC(=O)c2ccc(Cl)cc2)sc1Cc1ccc2c(c1)OCO2,71.2*,-10.2,38.2,-0.1,-1.3,21.0
O=S(=O)(CC(O)COc1ccccc1Cl)c1ccccc1 (stereo unspecified),66.1*,-0.7,-3.9,6.1,1.9,-0.3
